# Legend:
# Brain = assay: Antiperoxidative activity in Sprague-Dawley rat brain assessed as inhibition of malonaldehyde level; assay type: functional, tissue-based
# Outline: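 Cerebral cortex from male SD rats (6 weeks) homogenized in ice-cold 50 mM PBS pH 7.4, spun 1300g. Supernatant incubated 37 °C, 30 min with vehicle or compound. Stopped with 20% TCA; thiobarbituric acid reaction at 100 °C, 15 min; MDA read at 532 nm, less pre-assay MDA. Duplicate assay, n = 2.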
# [1] = biological target: T1, Sterol O-acyltransferase 1 (Homo sapiens, UniProt P35610); assay: Inhibition of ACAT-mediated esterified cholesterol accumulation in human THP1 cells exposed to acetyl-LDL during differentiation assessed as effect on foam cell formation; assay type: cell-based, THP-1
# T1 sequence (P35610 whole entry): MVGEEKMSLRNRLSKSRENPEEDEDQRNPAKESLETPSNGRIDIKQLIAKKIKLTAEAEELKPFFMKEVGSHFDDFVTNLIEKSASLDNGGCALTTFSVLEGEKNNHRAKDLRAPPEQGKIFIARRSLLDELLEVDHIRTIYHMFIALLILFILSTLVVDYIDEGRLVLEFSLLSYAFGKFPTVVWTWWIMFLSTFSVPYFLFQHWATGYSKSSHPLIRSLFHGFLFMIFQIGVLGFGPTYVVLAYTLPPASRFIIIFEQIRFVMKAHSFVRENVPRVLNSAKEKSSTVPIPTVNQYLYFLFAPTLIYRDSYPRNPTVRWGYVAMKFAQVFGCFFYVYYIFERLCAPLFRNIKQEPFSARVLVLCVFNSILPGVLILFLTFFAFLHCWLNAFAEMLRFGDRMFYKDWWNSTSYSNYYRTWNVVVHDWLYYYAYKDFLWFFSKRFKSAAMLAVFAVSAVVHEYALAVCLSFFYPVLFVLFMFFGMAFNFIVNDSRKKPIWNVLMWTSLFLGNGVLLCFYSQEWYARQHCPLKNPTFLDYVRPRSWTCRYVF
# [2] = Distribution coefficient, log D at pH 7.0; assay type: physicochemical; conditions: octanol/water
# Outline: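 5 mg of compound in 5 mL octanol shaken 30 min at room temperature with 5 mL 1/15 M potassium phosphate buffer pH 7.0, then centrifuged. Both phases quantified by HPLC. log D taken as log of the octanol/buffer concentration ratio.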
# [3] = biological target: T2, Acyl-CoA:cholesterol acyltransferase (Oryctolagus cuniculus, UniProt Q95214); assay: Inhibition of normocholesterolemic rabbit liver ACAT
# T2 sequence (Q95214 whole entry): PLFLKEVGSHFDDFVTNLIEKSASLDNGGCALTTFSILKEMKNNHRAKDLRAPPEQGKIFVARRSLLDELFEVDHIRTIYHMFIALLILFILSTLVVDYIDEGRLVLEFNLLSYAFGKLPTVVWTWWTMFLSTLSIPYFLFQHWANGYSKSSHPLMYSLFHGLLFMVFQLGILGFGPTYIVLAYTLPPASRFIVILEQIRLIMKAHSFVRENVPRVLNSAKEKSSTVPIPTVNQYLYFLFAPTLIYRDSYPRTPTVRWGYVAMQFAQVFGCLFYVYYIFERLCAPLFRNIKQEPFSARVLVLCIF
# Outline: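 Liver from normocholesterolemic male Japanese White rabbits homogenized in sucrose/phosphate/EDTA/dithioerythritol buffer pH 7.4. Microsomes collected by 12000g then 105000g spins. Then 30 nmol [1-¹⁴C]oleoyl-CoA added, 20 min at 37 °C. Cholesteryl ester extracted and separated by TLC.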
# [4] = AUC in Sprague-Dawley rat at 10 mg/kg, po; assay type: ADME, organism-based; parameters: dose 10 mg/kg, route oral; conditions: plasma
# Outline: (§1)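 Male SD rats, 6-7 weeks, fasted overnight, n = 3; single oral 10 mg/kg dose suspended in 5% arabic gum. Jugular-vein heparinized blood at 0.5, 1, 3, 5, 8, 24 h; plasma free-form compound by HPLC. AUC taken over 24 h.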
# [5] = Solubility in water at pH 7.0; assay type: physicochemical
# Outline: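 6 mg of compound shaken 30 min at room temperature in 3 mL 1/15 M potassium phosphate buffer pH 7.0, centrifuged and filtered (0.45 µm). Filtrate concentration by HPLC.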
# Rattus norvegicus [6] = assay: Hypolipidemic effect in high-cholesterol diet fed Wistar rat assessed as HDL cholesterol level at 3 mg/kg/day, po for 3 days; assay type: functional
# Outline: (§2)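 Male Wistar rats, 8-9 weeks, on a diet of 1% cholesterol, 0.5% cholic acid and 10% coconut oil for 3 days; dosed orally once daily in 5% arabic gum, or vehicle (n = 5/group). Fasted 5 h after the last dose; abdominal-aorta blood under pentobarbital. Serum total and HDL cholesterol measured enzymatically.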
# [7] = biological target: T2, Acyl-CoA:cholesterol acyltransferase; assay: Inhibition of ACAT in hyperlipidemic white rabbit intestine microsomes assessed as esterified cholesterol accumulation; parameters: species or system Microsome
# Outline: (§3)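 Microsomes (12000g then 105000g spins at 4 °C, sucrose/phosphate/EDTA/dithioerythritol buffer pH 7.4) from hypercholesterolemic rabbit tissues, in 154 mM phosphate pH 7.4 with BSA. Compound preincubated 5 min at 37 °C, then 30 nmol [1-14C]oleoyl-CoA added. Reaction at 37 °C: adrenal 10 min, intestine 7.5 min, liver 20 min, macrophage 30 min. Labelled cholesteryl ester extracted and resolved by TLC. IC50 from duplicate tubes.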
# Cavia porcellus = assay: Adrenotoxicity in guinea pig at 100 mg/kg/day administered for 4 days; assay type: toxicity, organism-based; conditions: in vivo, 96 h
# Syrian golden hamster [8] = assay: Hypolipidemic effect in regular diet fed Syrian hamster assessed as HDL:HDL cholesterol level at 3 mg/kg/day, po for 3 weeks; assay type: functional, Mesocricetus auratus
# Outline: (§4)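 Male Syrian hamsters, 9 weeks, regular diet for 3 weeks with once-daily oral dosing in 5% arabic gum, or vehicle (n = 5/group). Abdominal-aorta blood 24 h after the last dose, under pentobarbital. Serum total and HDL cholesterol by enzymatic kit.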
# [9] = Cmax in Japanese white rabbit at 10 mg/kg, po; assay type: ADME, organism-based, Oryctolagus cuniculus; parameters: dose 10 mg/kg, route oral; conditions: in vivo
# Outline: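 Oral 10 mg/kg in 5% arabic gum to male Japanese white rabbits (2.7-3.0 kg, n = 4). Ear-vein heparinized blood at 0.25, 0.5, 1, 2, 3, 5, 8, 24 h. Free-form concentration in plasma by HPLC.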
# Syrian golden hamster [10] = assay: Hypolipidemic effect in regular diet fed Syrian hamster assessed as LDL/VLDL cholesterol level at 3 mg/kg/day, po for 3 weeks; assay type: functional, Mesocricetus auratus; outline: as §4
# Oryctolagus cuniculus [11] = assay: Hypolipidemic effect in high-cholesterol diet fed Japanese white rabbit assessed as LDL/VLDL cholesterol level at 1 mg/kg/day, po for 7 days; assay type: functional
# Outline: (§5)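 Male Japanese white rabbits (2.5-3.0 kg) fed 1% cholesterol diet for 7 days with once-daily oral dosing in 5% arabic gum, or vehicle (n = 5/group). Fasted overnight after the final dose; ear-artery blood. Serum total and HDL cholesterol by enzymatic kit.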
# [12] = biological target: T1, Sterol O-acyltransferase 1; assay: Inhibition of ACAT-mediated esterified cholesterol accumulation in human THP1 cells exposed to acetyl-LDL after differentiation assessed as effect on foam cell formation; assay type: cell-based, THP-1
# Outline: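 THP-1 cells first differentiated 3 days in RPMI-1640/10% FBS with PMA 200 nM and 2-mercaptoethanol 50 µM. Then washed and cultured 2 days with 50 µM 2-mercaptoethanol, acetyl-LDL 400 µg/mL from KHC rabbit plasma, and compound. Lipids extracted with hexane/isopropanol; esterified cholesterol = total minus free cholesterol, enzymatic; protein by Lowry. Duplicate assay, n = 4.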
# Oryctolagus cuniculus [13] = assay: Hypolipidemic effect in high-cholesterol diet fed Japanese white rabbit assessed as HDL cholesterol level at 1 mg/kg/day, po for 7 days; assay type: functional; outline: as §5
# [14] = Cmax in Beagle dog at 10 mg/kg, po; assay type: ADME, organism-based, Canis lupus familiaris; parameters: dose 10 mg/kg, route oral; conditions: in vivo
# Outline: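 Male beagles (9.0-11.6 kg, n = 4) dosed orally at 10 mg/kg as a 5% arabic gum suspension. Heparinized jugular-vein blood at 0.25, 0.5, 1, 2, 3, 5, 8, 12 h. Plasma free-form drug measured by HPLC.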
# [15] = Cmax in Sprague-Dawley rat at 10 mg/kg, po; assay type: ADME, organism-based; parameters: dose 10 mg/kg, route oral; conditions: in vivo; outline: as §1
# [16] = biological target: T2, Acyl-CoA:cholesterol acyltransferase; assay: Inhibition of ACAT in microsomes from hyperlipidemic white rabbit macrophages assessed as esterified cholesterol accumulation; outline: as §3
# Rattus norvegicus [17] = assay: Hypolipidemic effect in high-cholesterol diet fed Wistar rat assessed as LDL/VLDL cholesterol level at 3 mg/kg/day, po for 3 days; assay type: functional; outline: as §2
# [18] = biological target: T2, Acyl-CoA:cholesterol acyltransferase; assay: Inhibition of ACAT in hyperlipidemic white rabbit liver microsomes assessed as esterified cholesterol accumulation; parameters: species or system Microsome; outline: as §3
# Canis familiaris [19] = assay: Hypolipidemic effect in Western diet fed Beagle dog assessed as LDL/VLDL cholesterol level at 3 mg/kg/day, po for 7 days; assay type: functional, Canis lupus familiaris
# Outline: (§6)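 Male beagles (8.8-12.0 kg) fed a Western diet (meat, eggs, butter) for 7 days with once-daily oral dosing in 5% arabic gum, or vehicle (n = 3/group). […] blood 24 h after the last dose. Serum total and HDL cholesterol measured enzymatically.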
# Plasma = assay: Inhibition of LDL oxidation in genetically hypercholesterolemic KHC rabbit plasma assessed as malonaldehyde level after 1 hr; assay type: functional, cell-free; conditions: Oryctolagus cuniculus
# Outline: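 LDL fraction isolated from plasma of male KHC rabbits and oxidized with CuSO₄ 5 µM at 37 °C for 1 h with vehicle or compound. Oxidation read as MDA. IC50 from duplicate tubes per concentration; n = 4.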
# [20] = Inhibition of lipid peroxidation in genetically hypercholesterolemic KHC rabbit serum assessed as malonaldehyde level after 4 hrs; assay type: functional, cell-free; conditions: Oryctolagus cuniculus
# Outline: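 Heparinized ear-artery plasma from KHC rabbits (2.4-2.7 kg) incubated with CuSO₄ 2 mM at 37 °C for 4 h with vehicle or compound. Lipid peroxide measured as MDA by kit. IC50 from duplicate tubes; n = 2.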
# Canis familiaris [21] = assay: Hypolipidemic effect in Western diet fed Beagle dog assessed as HDL:HDL cholesterol level at 3 mg/kg/day, po for 7 days; assay type: functional, Canis lupus familiaris; outline: as §6
# [22] = biological target: T2, Acyl-CoA:cholesterol acyltransferase; assay: Inhibition of ACAT in hyperlipidemic white rabbit adrenal microsomes assessed as esterified cholesterol accumulation; parameters: species or system Adrenal gland; outline: as §3
SMILES,IC50 (Brain) [nM],IC50 [1] [nM],logD [2],IC50 [3] [nM],AUC [4] [ng·h/mL],solubility [5] [µg/mL],also measured
CCCCCCCCN1CCc2c(C)c(Cc3nnn[nH]3)c(C)c(NC(=O)C(C)(C)C)c21,1700,> 10000,3.7,> 10000,6600,66,
CCCCCCCCN1CCc2c(C)c(CN)c(C)c(NC(=O)C(C)(C)C)c21.Cl.Cl,,,2.3,,,857,
CCCCCCCCN1CC(CCC(=O)O)c2c(C)cc(C)c(NC(=O)C(C)(C)C)c21.Cl (stereo not drawn),,,3.5,,,355,
CCCCCCCCN1CCc2c(C)cc(C)c(NC(=O)C(C)(C)CCC(=O)O)c21,6600,> 10000,,> 10000,5000,,
CCCCCCCCN1CCc2c(C)cc(C)c(NC(=O)C(C)(C)C)c21,3100,,,,200,,
Cc1cc(C)c(NC(=O)C(C)(C)C)c2c1CCN2CCCCCCCCCC(=O)O.Cl,,,2.8,,,732,
CCCCCCCCN1CCc2c(C)c(CC(=O)O)c(C)c(NC(=O)C(C)(C)C)c21 [PACTIMIBE],1300,1800,,1200,1500,,Activity (Rattus norvegicus [6]): 29.4 mg/dL; IC50 [7]: 720 nM; Activity (Cavia porcellus): Non-toxic; Activity (Syrian golden hamster [8]): 58.3 mg/dL; Cmax [9]: 7.2 µM; Activity (Syrian golden hamster [10]): 70.3 mg/dL; Activity (Oryctolagus cuniculus [11]): 119.5 mg/dL; IC50 [12]: 300 nM; Activity (Oryctolagus cuniculus [13]): 15.4 mg/dL; Cmax [14]: 26.8 µM; Cmax [15]: 2.2 µM; IC50 [16]: 1900 nM; Activity (Rattus norvegicus [17]): 9.7 mg/dL; IC50 [18]: 690 nM; Activity (Canis familiaris [19]): 31.6 mg/dL; IC50 (Plasma): 980 nM; IC50 [20]: 4400 nM; Activity (Canis familiaris [21]): 141.3 mg/dL; IC50 [22]: 15900 nM
CCCCCCCCN1CCc2c(C)c(CC(=O)O)c(C)c(NC(=O)C(C)(C)C)c21.CCCCCCCCN1CCc2c(C)c(CC(=O)O)c(C)c(NC(=O)C(C)(C)C)c21.O=S(=O)(O)O [PACTIMIBE SULFATE],,,2.9,,,1450,

# Reference: ChEMBL document CHEMBL1155847, “Novel indoline-based acyl-CoA:cholesterol acyltransferase inhibitor with antiperoxidative activity: improvement of physicochemical properties and biological activities by introduction of carboxylic acid” (J Med Chem, 2008)
